Measurements gathered from unrelated publications.
Compare with care: the assays were run in different laboratories.
Read-out: enzyme activity
Action: inhibitor
EGFR: Epidermal growth factor receptor (EGFR, Homo sapiens, UniProt P00533)
YCK2: Serine/threonine protein kinase YCK2 (YCK2, Candida albicans, UniProt A0A1D8PKB4)
CDK6 with cyclin D3: Cyclin-dependent kinase 6, with cyclin D3 (CDK6, Homo sapiens, UniProt Q00534)
MTOR: Serine/threonine-protein kinase mTOR (MTOR, Homo sapiens, UniProt P42345)
CA2: Carbonic anhydrase 2 (CA2, Bos taurus, UniProt P00921)

SMILES | target | test | IC50
Nc1cc(N2C(=O)c3ccccc3C2=O)nc(SCC(=O)NN=Cc2ccc(Cl)cc2)n1 | EGFR |  | 880 nM
c1ccc(-c2[nH]ccc2-c2ccnc3ccccc23)nc1 | YCK2 | ADP detection | 4900 nM
N#Cc1ccc(NC(=O)Nc2ccccc2)cc1 | SRSF protein kinase 3 (SRPK3, Homo sapiens, UniProt Q9UPE1) | FRET | 5700 nM
O=C(/C=C/c1ccc(F)cc1)c1nc2ccccc2n1Cc1cn([C@@H]2OC[C@@H](O)[C@H](O)[C@H]2O)nn1 | EGFR |  | 75 nM
O=C1/C(=C/c2ccc3ccccc3c2O)NC(=S)N1c1ccccc1 | EGFR | ELISA | 183 nM
Nc1cnccc1Nc1ccc(Cl)c(Cl)c1 | DNA-3-methyladenine glycosylase (Homo sapiens, UniProt P29372) |  | > 99000 nM
CNS(=O)(=O)c1ccc(Nc2ncc(C(F)(F)F)c(N3CCCC(C)(O)C3)n2)c(C)c1 (stereo not drawn) | CDK6 with cyclin D3 | radiometric | 4320 nM
O=C1CCC(N2C(=O)c3ccccc3C2=O)C(=O)N1 (stereo not drawn) | EGFR |  | 1130 nM
COc1ccc(-c2ccc3c(N4CCOC[C@@H]4C)nc(N4CCOC[C@@H]4C)nc3n2)cc1COCCOCCOCCOCCONC(=O)c1ccc(F)c(F)c1Nc1ccc(I)cc1F | MTOR | FRET | 28 to 40 nM
CC(=O)c1nc2ccccc2n1Cc1cn([C@@H]2OC[C@@H](O)[C@H](O)[C@H]2O)nn1 | EGFR |  | 132 nM
COc1ccc(N2CCN(Cc3cn4c(-c5ccc(Br)cc5)nnc4s3)CC2)cc1 | Ferroptosis suppressor protein 1 (AIFM2, Homo sapiens, UniProt Q9BRQ8) | absorbance | 34 nM
COc1cc(-c2[nH]c(=S)nc3nc(Nc4ccc(S(N)(=O)=O)cc4)sc23)ccc1O | CA2 | absorbance | 79.5 nM
Cc1cc(O)c(-c2ccc([C@@H](C)CN(C)C)cc2)c2c1[nH]c(=O)c1sccc12 | Cyclin-dependent kinase 6, with cyclin D1 (CDK6, Homo sapiens, UniProt Q00534) |  | > 1000 nM
N=C(N)c1ccc(OCCCCCOc2ccc(C(=N)N)cc2)cc1 | Neutrophil elastase (ELANE, Homo sapiens, UniProt P08246) | absorbance | > 100000 nM
C[C@H]1COCCN1c1nc(N2CCOC[C@@H]2C)c2ccc(-c3cccc(C(=O)NCCOCCOCCOCCONC(=O)c4ccc(F)c(F)c4Nc4ccc(I)cc4F)c3)nc2n1 | MTOR | FRET | 330 nM
c1ccc(-c2n[nH]cc2-c2ccncn2)nc1 | YCK2 | ADP detection | 1600 nM
CNS(=O)(=O)c1ccc(Nc2ncc3cc(Cl)c(=O)n(C4CCCC4)c3n2)c(C)c1 | CDK6 with cyclin D3 | radiometric | 62 nM
COc1c(Cl)cccc1Nc1c(-c2ccncc2OC[C@@H]2COCCO2)[nH]c2c1C(=O)NCC2 | EGFR | TR-FRET | < 0.5 nM
C[C@@H]1O[C@@H](O[C@H]2[C@H](Oc3cc(O)c4c(c3)O[C@H](c3ccc(O)cc3)CC4=O)O[C@H](CO)[C@@H](O)[C@@H]2O)[C@H](O)[C@H](O)[C@H]1O | CA2 | absorbance | 83 nM
Cc1cc2c(C(N)=O)c(N)n(-c3c(C)ccc(O)c3C)c2nc1C | Serine/threonine-protein kinase B-raf (BRAF, Homo sapiens, UniProt P15056) | ADP detection | 15.3 nM
c1coc(-c2n[nH]cc2-c2ccnc3ccccc23)c1 | YCK2 | ADP detection | 830 nM
CNS(=O)(=O)c1ccc(Nc2ncc(C(F)(F)F)c([C@H]3CC[C@](C)(O)CC3)n2)c(C)c1 | CDK6 with cyclin D3 | radiometric | 715 nM
Oc1ccccc1-c1n[nH]cc1-c1ccnc2ccccc12 | YCK2 | ADP detection | 350 nM
NS(=O)(=O)c1ccc(-n2nc(C(=O)NN=Cc3ccc(O)cc3)cc2-c2ccccc2)cc1 | Serine/threonine-protein kinase B-raf (BRAF, Homo sapiens, UniProt P15056, V600E) |  | 18500 nM
